Experiments:
CCRF-CEM = experiment: Cytotoxicity against human CCRF-CEM cells after 48 hrs by sulforhodamine B assay; type: functional
OVCAR-3 = experiment: Cytotoxicity against human OVCAR3 cells after 48 hrs by sulforhodamine B assay; type: functional; conditions: OVCAR-3, 48 h
NCI-H322M = experiment: Cytotoxicity against human NCI-H322M cells after 48 hrs by sulforhodamine B assay; type: functional
DU-145 = experiment: Cytotoxicity against human DU145 cells after 48 hrs by sulforhodamine B assay; type: functional; conditions: DU-145, 48 h
OVCAR-4 = experiment: Cytotoxicity against human OVCAR4 cells after 48 hrs by sulforhodamine B assay; type: functional; conditions: OVCAR-4, 48 h
UO-31 = experiment: Cytotoxicity against human UO31 cells after 48 hrs by sulforhodamine B assay; type: functional; conditions: UO-31, 48 h
CAKI-1 = experiment: Cytotoxicity against human Caki1 cells after 48 hrs by sulforhodamine B assay; type: functional; conditions: CAKI-1, 48 h
HT-29 = experiment: Cytotoxicity against human HT-29 cells after 48 hrs by sulforhodamine B assay; type: functional; conditions: HT-29, 48 h
UACC-257 = experiment: Cytotoxicity against human UACC257 cells after 48 hrs by sulforhodamine B assay; type: functional; conditions: UACC-257, 48 h
HCT-15 = experiment: Cytotoxicity against human HCT15 cells after 48 hrs by sulforhodamine B assay; type: functional; conditions: HCT-15, 48 h
NCI-H460 [1] = experiment: Induction of apoptosis in human NCI-H460 cells in serum free medium at 50 nM after 12 hrs by Hoechst 33342/propidium iodide staining based fluorescence microscopy; type: functional
How it was run: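 NCI-H460 cells exposed to a single 50 nM concentration for 12 h. Cells stained with Hoechst 33342 and propidium iodide. Blue cells with condensed or fragmented nuclei were scored as apoptotic and red, ruptured cells as necrotic. Result given as % apoptotic cell death; N = 6, one-way ANOVA.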

NCI-H460 [2] = experiment: Cytotoxicity against human NCI-H460 cells assessed as cell viability at 100 nM after 48 hrs by MTT assay; type: functional; conditions: NCI-H460, 48 h, read-out: Activity
How it was run: (§1)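 Viability of NCI-H460 cells was measured by MTT (mitochondrial enzymatic activity) after 48 h exposure, within a dose series spanning 1 nM–10 μM. N = 9, analysed by two-way ANOVA.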

MOLT-4 = experiment: Cytotoxicity against human MOLT4 cells after 48 hrs by sulforhodamine B assay; type: functional; conditions: MOLT-4, 48 h
NCI-H460 [3] = experiment: Cytotoxicity against human NCI-H460 cells assessed as cell death in serum free medium at 75 nM after 12 hrs by Hoechst 33342/propidium iodide staining based fluorescence microscopy; type: functional
How it was run: (§2)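 NCI-H460 human lung cancer cells exposed 12 h to 10 nM–10 μM drug, including a 50 nM single-concentration test. Nuclei were stained with Hoechst 33342 and necrotic cells with propidium iodide. Apoptotic cells were scored by condensed or fragmented blue nuclei and necrotic cells by red PI staining. Total cell death (apoptosis plus necrosis) was recorded; N = 6.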

NCI-H226 = experiment: Cytotoxicity against human NCI-H226 cells after 48 hrs by sulforhodamine B assay; type: functional; conditions: NCI-H226, 48 h
HOP-62 = experiment: Cytotoxicity against human HOP62 cells after 48 hrs by sulforhodamine B assay; type: functional; conditions: HOP-62, 48 h
HOP-92 = experiment: Cytotoxicity against human HOP92 cells after 48 hrs by sulforhodamine B assay; type: functional; conditions: HOP-92, 48 h
MDA-MB-435 [4] = experiment: Cytotoxicity against human MDA-MB-435 melanoma cells after 48 hrs by sulforhodamine B assay; type: functional; conditions: MDA-MB-435, 48 h
NCI-H460 [5] = experiment: Cytotoxicity against human NCI-H460 cells assessed as cell death in serum free medium at 100 nM after 12 hrs by Hoechst 33342/propidium iodide staining based fluorescence microscopy; type: functional; how it was run: as §2
NCI-H460 [6] = experiment: Cytotoxicity against human NCI-H460 cells assessed as cell death in serum free medium at 10000 nM after 12 hrs by Hoechst 33342/propidium iodide staining based fluorescence microscopy; type: functional; how it was run: as §2
MDA-MB-435 [7] = experiment: Cytotoxicity against human MDA-MB-435 breast cancer cells after 48 hrs by sulforhodamine B assay; type: functional; conditions: MDA-MB-435, 48 h
NCI-H460 [8] = experiment: Cytotoxicity against human NCI-H460 cells assessed as cell viability at 1000 nM after 48 hrs by MTT assay; type: functional; conditions: NCI-H460, 48 h, read-out: Activity; how it was run: as §1
U-251 = experiment: Cytotoxicity against human U251 cells after 48 hrs by sulforhodamine B assay; type: functional; conditions: U-251, 48 h
TK-10 = experiment: Cytotoxicity against human TK10 cells after 48 hrs by sulforhodamine B assay; type: functional; conditions: TK-10, 48 h
OVCAR-8 = experiment: Cytotoxicity against human OVCAR8 cells after 48 hrs by sulforhodamine B assay; type: functional; conditions: OVCAR-8, 48 h
NCI-H460 [9] = experiment: Cytotoxicity against human NCI-H460 cells assessed as cell death in serum free medium at 50 nM after 12 hrs by Hoechst 33342/propidium iodide staining based fluorescence microscopy; type: functional; how it was run: as §2
T47D = experiment: Cytotoxicity against human T47D cells after 48 hrs by sulforhodamine B assay; type: functional
HCC 2998 = experiment: Cytotoxicity against human HCC2998 cells after 48 hrs by sulforhodamine B assay; type: functional; conditions: HCC 2998, 48 h
NCI/ADR-RES = experiment: Cytotoxicity against human NCI/ADR-RES cells after 48 hrs by sulforhodamine B assay; type: functional
SF-295 = experiment: Cytotoxicity against human SF295 cells after 48 hrs by sulforhodamine B assay; type: functional; conditions: SF-295, 48 h
SN12C = experiment: Cytotoxicity against human SN12C cells after 48 hrs by sulforhodamine B assay; type: functional
M14 = experiment: Cytotoxicity against human M14 cells after 48 hrs by sulforhodamine B assay; type: functional; conditions: M14, 48 h
NCI-H460 [10] = experiment: Cytotoxicity against human NCI-H460 cells assessed as cell viability at 500 nM after 48 hrs by MTT assay; type: functional; conditions: NCI-H460, 48 h, read-out: Activity; how it was run: as §1
SR = experiment: Cytotoxicity against human SR cells after 48 hrs by sulforhodamine B assay; type: functional
NCI-H460 [11] = experiment: Induction of apoptosis in human NCI-H460 cells in serum free medium after 12 hrs by Hoechst 33342/propidium iodide staining based fluorescence microscopy; type: functional, cell-based; conditions: for IC50: NCI-H460, 12 h
How it was run: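 NCI-H460 cells treated for 12 h at 10 nM to 10 μM. Total cell death (apoptosis plus necrosis) scored by Hoechst 33342/propidium iodide staining, with N = 6 and two-way ANOVA. IC50 obtained by nonlinear regression. Table values are the mean of three independent experiments with duplicate determinations.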

HCT-116 = experiment: Cytotoxicity against human HCT116 cells after 48 hrs by sulforhodamine B assay; type: functional; conditions: HCT-116, 48 h
BT-549 = experiment: Cytotoxicity against human BT549 cells after 48 hrs by sulforhodamine B assay; type: functional; conditions: BT-549, 48 h
RPMI-8226 = experiment: Cytotoxicity against human RPMI8226 cells after 48 hrs by sulforhodamine B assay; type: functional; conditions: RPMI-8226, 48 h

CC(C)[C@@H]1O[C@@H](O[C@H]2CC[C@@]3(C)[C@H](CC[C@@H]4[C@@H]3CC[C@]3(C)[C@@H](C5=CC(=O)OC5)CC[C@]43O)C2)CC[C@H]1O
GI50 (CCRF-CEM): 33.1 nM
GI50 (OVCAR-3): 26 nM
GI50 (NCI-H322M): 77.4 nM
GI50 (DU-145): 19.5 nM
GI50 (OVCAR-4): 123 nM
GI50 (UO-31): 23.4 nM
GI50 (CAKI-1): 20.8 nM
GI50 (HT-29): 41.9 nM
GI50 (UACC-257): 122 nM
GI50 (HCT-15): 62.2 nM
Activity (NCI-H460 [1]): 11.993%
viability at 0.1 µM (NCI-H460 [2]): 12.4%
GI50 (MOLT-4): 16.9 nM
Activity (NCI-H460 [3]): 16.05%
GI50 (NCI-H226): 119 nM
GI50 (HOP-62): 31.1 nM
GI50 (HOP-92): 79.8 nM
GI50 (MDA-MB-435 [4]): 82.8 nM
Activity (NCI-H460 [5]): 18.89%
Activity (NCI-H460 [6]): 100%
GI50 (MDA-MB-435 [7]): 150 nM
viability at 1 µM (NCI-H460 [8]): 5.21%
GI50 (U-251): 82.9 nM
GI50 (TK-10): 53.8 nM
GI50 (OVCAR-8): 56.2 nM
Activity (NCI-H460 [9]): 14.48%
GI50 (T47D): 95.9 nM
GI50 (HCC 2998): 243 nM
GI50 (NCI/ADR-RES): 31.5 nM
GI50 (SF-295): 28.6 nM
GI50 (SN12C): 23.7 nM
GI50 (M14): 93.4 nM
viability at 0.5 µM (NCI-H460 [10]): 6.35%
GI50 (SR): 37.2 nM
Activity (NCI-H460 [11]): Dose-dependent effect
IC50 (NCI-H460 [11]): 533 nM
GI50 (HCT-116): 21.5 nM
GI50 (BT-549): 20.7 nM
GI50 (RPMI-8226): 78.4 nM

CC(C)C[C@@H]1O[C@@H](O[C@H]2CC[C@@]3(C)[C@H](CC[C@@H]4[C@@H]3CC[C@]3(C)[C@@H](C5=CC(=O)OC5)CC[C@]43O)C2)CC[C@H]1O
GI50 (CCRF-CEM): 28.5 nM
GI50 (OVCAR-3): 23.5 nM
GI50 (NCI-H322M): 42.5 nM
GI50 (DU-145): 16.6 nM
GI50 (OVCAR-4): 85.5 nM
GI50 (UO-31): 27.7 nM
GI50 (CAKI-1): 24.4 nM
GI50 (HT-29): 31.5 nM
GI50 (UACC-257): 31.3 nM
GI50 (HCT-15): 40.3 nM
Activity (NCI-H460 [1]): 9.2821%
viability at 0.1 µM (NCI-H460 [2]): 18.5%
GI50 (MOLT-4): 13.1 nM
Activity (NCI-H460 [3]): 15%
GI50 (NCI-H226): 95.9 nM
GI50 (HOP-62): 23.1 nM
GI50 (HOP-92): 74.2 nM
GI50 (MDA-MB-435 [4]): 35.1 nM
Activity (NCI-H460 [5]): 17.69%
Activity (NCI-H460 [6]): 100%
GI50 (MDA-MB-435 [7]): 149 nM
viability at 1 µM (NCI-H460 [8]): 3.64%
GI50 (U-251): 39.7 nM
GI50 (TK-10): 28.6 nM
GI50 (OVCAR-8): 29.6 nM
Activity (NCI-H460 [9]): 13.06%
GI50 (T47D): 36.2 nM
GI50 (HCC 2998): 204 nM
GI50 (NCI/ADR-RES): 26.9 nM
GI50 (SF-295): 24.9 nM
GI50 (SN12C): 23.7 nM
GI50 (M14): 67.2 nM
viability at 0.5 µM (NCI-H460 [10]): 4.88%
GI50 (SR): 23 nM
Activity (NCI-H460 [11]): Dose-dependent effect
IC50 (NCI-H460 [11]): 458 nM
GI50 (HCT-116): 26.1 nM
GI50 (BT-549): 22.5 nM
GI50 (RPMI-8226): 35.6 nM

From ChEMBL document CHEMBL1817593, “C5'-Alkyl Substitution Effects on Digitoxigenin α-l-Glycoside Cancer Cytotoxicity” (ACS Med Chem Lett, 2011)
